Calls of active or inactive are those of the source. No cut-off for these calls is given here. Where a SMILES comes first, the peptide text is derived from it. [ ]: non-standard residue; d: D form. The star is where a group is joined. Ethyl(2-stearoyloxy) = CCCCCCCCCCCCCCCCCC(=O)OCC*; Ethyl(2-palmitoyloxy) = CCCCCCCCCCCCCCCC(=O)OCC*; CH2CH2OBz(4-tBu) = CC(C)(C)c1ccc(C(=O)OCC*)cc1; Ethyl(2-decanoyloxy) = CCCCCCCCCC(=O)OCC*; Ethyl(2-butanoyloxy) = CCCC(=O)OCC*; Ethyl(2-OPiv) = CC(C)(C)C(=O)OCC*; Mpa = O=C(O)CCS
Each compound was assayed against Gap junction alpha-1 protein (Homo sapiens) (UniProt P17302) (assay: Inhibition of Cx43 in hypoxic-acidic ion-shifted ringers solution-induced human cerebral microvascular endothelial cell model of ischaemic injury assessed as ATP release at 10 uM measured after 2 hrs by luciferin-luciferase based luminescence assay relative to control).
Chain of Gap junction alpha-1 protein (Homo sapiens) (P17302 whole entry): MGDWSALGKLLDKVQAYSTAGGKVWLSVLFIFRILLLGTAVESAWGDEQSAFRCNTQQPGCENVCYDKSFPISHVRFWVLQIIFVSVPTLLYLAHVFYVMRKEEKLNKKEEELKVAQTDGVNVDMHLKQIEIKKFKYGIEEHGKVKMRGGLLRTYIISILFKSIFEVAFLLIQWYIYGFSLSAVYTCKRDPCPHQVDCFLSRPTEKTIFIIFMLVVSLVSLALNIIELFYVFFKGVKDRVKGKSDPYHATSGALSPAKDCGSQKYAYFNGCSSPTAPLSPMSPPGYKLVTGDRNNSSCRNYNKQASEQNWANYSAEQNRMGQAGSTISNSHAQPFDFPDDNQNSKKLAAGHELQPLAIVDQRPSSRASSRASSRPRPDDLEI
Parameters: scale not given: the % may be the effect or the level left
Summary of the method: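 hCMVEC (passages 8-17) seeded at 2 x 10^6/well on collagen-I (1 µg/cm²) and grown 48 h to a confluent monolayer. Washed in NR, then exposed 2 h in HAIR (pH 6.6, N₂-bubbled, low Ca²⁺, K-gluconate/NMDG) containing peptide at 10 µM. Supernatant diluted 1:10 in firefly luciferase mix and read at 560 nm against an ATP standard (0-50 nM). Expressed as % of HAIR-only, mean of n=3.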

| Structure (SMILES) | Activity |
| --- | --- |
| CCCCCCCCCC(=O)OCCSC[C@H](NC(=O)[C@H](CC(C)C)NC(=O)[C@H](Cc1ccccc1)NC(=O)[C@H](CS)NC(=O)[C@H](CC(=O)O)NC(=O)[C@@H](N)C(C)C)C(=O)N[C@@H](CCCNC(=N)N)C(=O)N1CCC[C@H]1C(=O)N[C@H](C(=O)N[C@@H](CCC(=O)O)C(=O)N[C@@H](CCCCN)C(=O)N[C@H](C(=O)O)[C@@H](C)O)[C@@H](C)O (H-VDCFLC(Ethyl(2-decanoyloxy))RPTEKT-OH) | inactive |
| CCCC(=O)OCCSCCC(=O)N[C@H](C(=O)N[C@@H](CC(=O)O)C(=O)N[C@@H](CS)C(=O)N[C@@H](Cc1ccccc1)C(=O)N[C@@H](CC(C)C)C(=O)N[C@@H](CO)C(=O)N[C@@H](CCCNC(=N)N)C(=O)N1CCC[C@H]1C(=O)N[C@H](C(=O)N[C@@H](CCC(=O)O)C(=O)N[C@@H](CCCCN)C(=O)N[C@H](C(=O)O)[C@@H](C)O)[C@@H](C)O)C(C)C ([Mpa](Ethyl(2-butanoyloxy))VDCFLSRPTEKT-OH) | 28.8% |
| CCCC(=O)OCCSC[C@H](NC(=O)[C@H](CCCCN)NC(=O)[C@H](CCC(=O)O)NC(=O)[C@@H](NC(=O)[C@@H]1CCCN1C(=O)[C@H](CCCNC(=N)N)NC(=O)[C@H](CO)NC(=O)[C@H](CC(C)C)NC(=O)[C@H](Cc1ccccc1)NC(=O)[C@H](CS)NC(=O)[C@H](CC(=O)O)NC(=O)[C@@H](N)C(C)C)[C@@H](C)O)C(=O)O (H-VDCFLSRPTEKC(Ethyl(2-butanoyloxy))-OH) | inactive |
| CCCCCCCCCCCCCCCCCC(=O)OCCSCCC(=O)N[C@H](C(=O)N[C@@H](CC(=O)O)C(=O)N[C@@H](CS)C(=O)N[C@@H](Cc1ccccc1)C(=O)N[C@@H](CC(C)C)C(=O)N[C@@H](CO)C(=O)N[C@@H](CCCNC(=N)N)C(=O)N1CCC[C@H]1C(=O)N[C@H](C(=O)N[C@@H](CCC(=O)O)C(=O)N[C@@H](CCCCN)C(=O)N[C@H](C(=O)O)[C@@H](C)O)[C@@H](C)O)C(C)C ([Mpa](Ethyl(2-stearoyloxy))VDCFLSRPTEKT-OH) | inactive |
| CCCC(=O)OCCSC[C@H](N)C(=O)N[C@@H](CC(=O)O)C(=O)N[C@@H](CS)C(=O)N[C@@H](Cc1ccccc1)C(=O)N[C@@H](CC(C)C)C(=O)N[C@@H](CO)C(=O)N[C@@H](CCCNC(=N)N)C(=O)N1CCC[C@H]1C(=O)N[C@H](C(=O)N[C@@H](CCC(=O)O)C(=O)N[C@@H](CCCCN)C(=O)N[C@H](C(=O)O)[C@@H](C)O)[C@@H](C)O (H-C(Ethyl(2-butanoyloxy))DCFLSRPTEKT-OH) | inactive |
| CCCCCCCCCCCCCCCCCC(=O)OCCSC[C@H](NC(=O)[C@H](CC(C)C)NC(=O)[C@H](Cc1ccccc1)NC(=O)[C@H](CS)NC(=O)[C@H](CC(=O)O)NC(=O)[C@@H](N)C(C)C)C(=O)N[C@@H](CCCNC(=N)N)C(=O)N1CCC[C@H]1C(=O)N[C@H](C(=O)N[C@@H](CCC(=O)O)C(=O)N[C@@H](CCCCN)C(=O)N[C@H](C(=O)O)[C@@H](C)O)[C@@H](C)O (H-VDCFLC(Ethyl(2-stearoyloxy))RPTEKT-OH) | inactive |
| CC(C)C[C@H](NC(=O)[C@H](Cc1ccccc1)NC(=O)[C@H](CS)NC(=O)[C@H](CC(=O)O)NC(=O)[C@@H](N)C(C)C)C(=O)N[C@@H](CO)C(=O)N[C@@H](CCCNC(=N)N)C(=O)N1CCC[C@H]1C(=O)N[C@@H](CSCCOC(=O)C(C)(C)C)C(=O)N[C@@H](CCC(=O)O)C(=O)N[C@@H](CCCCN)C(=O)N[C@H](C(=O)O)[C@@H](C)O (H-VDCFLSRPC(Ethyl(2-OPiv))EKT-OH) | inactive |
| CCCCCCCCCCCCCCCCCC(=O)OCCSC[C@H](N)C(=O)N[C@@H](CC(=O)O)C(=O)N[C@@H](CS)C(=O)N[C@@H](Cc1ccccc1)C(=O)N[C@@H](CC(C)C)C(=O)N[C@@H](CO)C(=O)N[C@@H](CCCNC(=N)N)C(=O)N1CCC[C@H]1C(=O)N[C@H](C(=O)N[C@@H](CCC(=O)O)C(=O)N[C@@H](CCCCN)C(=O)N[C@H](C(=O)O)[C@@H](C)O)[C@@H](C)O (H-C(Ethyl(2-stearoyloxy))DCFLSRPTEKT-OH) | inactive |
| CC(C)C[C@H](NC(=O)[C@H](Cc1ccccc1)NC(=O)[C@H](CS)NC(=O)[C@H](CC(=O)O)NC(=O)[C@@H](N)C(C)C)C(=O)N[C@@H](CSCCOC(=O)C(C)(C)C)C(=O)N[C@@H](CCCNC(=N)N)C(=O)N1CCC[C@H]1C(=O)N[C@H](C(=O)N[C@@H](CCC(=O)O)C(=O)N[C@@H](CCCCN)C(=O)N[C@H](C(=O)O)[C@@H](C)O)[C@@H](C)O (H-VDCFLC(Ethyl(2-OPiv))RPTEKT-OH) | inactive |
| CC(C)C[C@H](NC(=O)[C@H](Cc1ccccc1)NC(=O)[C@H](CS)NC(=O)[C@H](CC(=O)O)NC(=O)[C@@H](N)C(C)C)C(=O)N[C@@H](CO)C(=O)N[C@@H](CCCNC(=N)N)C(=O)N1CCC[C@H]1C(=O)N[C@@H](CSCCOC(=O)c1ccc(C(C)(C)C)cc1)C(=O)N[C@@H](CCC(=O)O)C(=O)N[C@@H](CCCCN)C(=O)N[C@H](C(=O)O)[C@@H](C)O (H-VDCFLSRPC(CH2CH2OBz(4-tBu))EKT-OH) | inactive |
| CC(C)C[C@H](NC(=O)[C@H](Cc1ccccc1)NC(=O)[C@H](CS)NC(=O)[C@H](CC(=O)O)NC(=O)[C@@H](N)CSCCOC(=O)c1ccc(C(C)(C)C)cc1)C(=O)N[C@@H](CO)C(=O)N[C@@H](CCCNC(=N)N)C(=O)N1CCC[C@H]1C(=O)N[C@H](C(=O)N[C@@H](CCC(=O)O)C(=O)N[C@@H](CCCCN)C(=O)N[C@H](C(=O)O)[C@@H](C)O)[C@@H](C)O (H-C(CH2CH2OBz(4-tBu))DCFLSRPTEKT-OH) | inactive |
| CCCCCCCCCCCCCCCC(=O)OCCSC[C@H](NC(=O)[C@@H]1CCCN1C(=O)[C@H](CCCNC(=N)N)NC(=O)[C@H](CO)NC(=O)[C@H](CC(C)C)NC(=O)[C@H](Cc1ccccc1)NC(=O)[C@H](CS)NC(=O)[C@H](CC(=O)O)NC(=O)[C@@H](N)C(C)C)C(=O)N[C@@H](CCC(=O)O)C(=O)N[C@@H](CCCCN)C(=O)N[C@H](C(=O)O)[C@@H](C)O (H-VDCFLSRPC(Ethyl(2-palmitoyloxy))EKT-OH) | 102% |
| CCCC(=O)OCCSC[C@H](NC(=O)[C@@H]1CCCN1C(=O)[C@H](CCCNC(=N)N)NC(=O)[C@H](CO)NC(=O)[C@H](CC(C)C)NC(=O)[C@H](Cc1ccccc1)NC(=O)[C@H](CS)NC(=O)[C@H](CC(=O)O)NC(=O)[C@@H](N)C(C)C)C(=O)N[C@@H](CCC(=O)O)C(=O)N[C@@H](CCCCN)C(=O)N[C@H](C(=O)O)[C@@H](C)O (H-VDCFLSRPC(Ethyl(2-butanoyloxy))EKT-OH) | inactive |
| CCCCCCCCCCCCCCCC(=O)OCCSC[C@H](NC(=O)[C@H](CC(C)C)NC(=O)[C@H](Cc1ccccc1)NC(=O)[C@H](CS)NC(=O)[C@H](CC(=O)O)NC(=O)[C@@H](N)C(C)C)C(=O)N[C@@H](CCCNC(=N)N)C(=O)N1CCC[C@H]1C(=O)N[C@H](C(=O)N[C@@H](CCC(=O)O)C(=O)N[C@@H](CCCCN)C(=O)N[C@H](C(=O)O)[C@@H](C)O)[C@@H](C)O (H-VDCFLC(Ethyl(2-palmitoyloxy))RPTEKT-OH) | inactive |
| CC(C)C[C@H](NC(=O)[C@H](CSCCOC(=O)c1ccc(C(C)(C)C)cc1)NC(=O)[C@H](CS)NC(=O)[C@H](CC(=O)O)NC(=O)[C@@H](N)C(C)C)C(=O)N[C@@H](CO)C(=O)N[C@@H](CCCNC(=N)N)C(=O)N1CCC[C@H]1C(=O)N[C@H](C(=O)N[C@@H](CCC(=O)O)C(=O)N[C@@H](CCCCN)C(=O)N[C@H](C(=O)O)[C@@H](C)O)[C@@H](C)O (H-VDCC(CH2CH2OBz(4-tBu))LSRPTEKT-OH) | inactive |
| CCCCCCCCCC(=O)OCCSC[C@H](NC(=O)[C@H](CCCCN)NC(=O)[C@H](CCC(=O)O)NC(=O)[C@@H](NC(=O)[C@@H]1CCCN1C(=O)[C@H](CCCNC(=N)N)NC(=O)[C@H](CO)NC(=O)[C@H](CC(C)C)NC(=O)[C@H](Cc1ccccc1)NC(=O)[C@H](CS)NC(=O)[C@H](CC(=O)O)NC(=O)[C@@H](N)C(C)C)[C@@H](C)O)C(=O)O (H-VDCFLSRPTEKC(Ethyl(2-decanoyloxy))-OH) | inactive |
| CCCCCCCCCCCCCCCCCC(=O)OCCSC[C@H](NC(=O)[C@H](CCCCN)NC(=O)[C@H](CCC(=O)O)NC(=O)[C@@H](NC(=O)[C@@H]1CCCN1C(=O)[C@H](CCCNC(=N)N)NC(=O)[C@H](CO)NC(=O)[C@H](CC(C)C)NC(=O)[C@H](Cc1ccccc1)NC(=O)[C@H](CS)NC(=O)[C@H](CC(=O)O)NC(=O)[C@@H](N)C(C)C)[C@@H](C)O)C(=O)O (H-VDCFLSRPTEKC(Ethyl(2-stearoyloxy))-OH) | 129% |
| CC(C)C[C@H](NC(=O)[C@H](CSCCOC(=O)C(C)(C)C)NC(=O)[C@H](CS)NC(=O)[C@H](CC(=O)O)NC(=O)[C@@H](N)C(C)C)C(=O)N[C@@H](CO)C(=O)N[C@@H](CCCNC(=N)N)C(=O)N1CCC[C@H]1C(=O)N[C@H](C(=O)N[C@@H](CCC(=O)O)C(=O)N[C@@H](CCCCN)C(=O)N[C@H](C(=O)O)[C@@H](C)O)[C@@H](C)O (H-VDCC(Ethyl(2-OPiv))LSRPTEKT-OH) | 23.4% |
| CCCCCCCCCC(=O)OCCSC[C@H](N)C(=O)N[C@@H](CC(=O)O)C(=O)N[C@@H](CS)C(=O)N[C@@H](Cc1ccccc1)C(=O)N[C@@H](CC(C)C)C(=O)N[C@@H](CO)C(=O)N[C@@H](CCCNC(=N)N)C(=O)N1CCC[C@H]1C(=O)N[C@H](C(=O)N[C@@H](CCC(=O)O)C(=O)N[C@@H](CCCCN)C(=O)N[C@H](C(=O)O)[C@@H](C)O)[C@@H](C)O (H-C(Ethyl(2-decanoyloxy))DCFLSRPTEKT-OH) | inactive |
| CCCCCCCCCCCCCCCCCC(=O)OCCSC[C@H](NC(=O)[C@@H]1CCCN1C(=O)[C@H](CCCNC(=N)N)NC(=O)[C@H](CO)NC(=O)[C@H](CC(C)C)NC(=O)[C@H](Cc1ccccc1)NC(=O)[C@H](CS)NC(=O)[C@H](CC(=O)O)NC(=O)[C@@H](N)C(C)C)C(=O)N[C@@H](CCC(=O)O)C(=O)N[C@@H](CCCCN)C(=O)N[C@H](C(=O)O)[C@@H](C)O (H-VDCFLSRPC(Ethyl(2-stearoyloxy))EKT-OH) | 102% |
